PostGolgi yeast: growth inhibition of a yeast mutant, post-Golgi transport screen; post-Golgi transport phenotypic cell assay; inhibition, % at 10 µM; AID 739; 0.9% of 98,000 active;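 note: yeast cells grown in 1536-well plates; yeast grown about 18 h at 30C before absorbance read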
DAT uptake mod: changed human dopamine transporter uptake under cocaine IC80; Q01959; LLC-PK1 hDAT cells, [14C]-dopamine uptake with cocaine IC80; actives deviate in either direction; 1.3% of 110,000 active; AID 449768; B-score at 10 µM;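 active = Z score or B-score, a plate-position-corrected score, falls beyond the plate's 99.7% confidence bounds, in either direction; inactive = both scores lie inside the 99.7% bounds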;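 note: scored against the spread of the other compound wells on the same plate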
D1 allo mod: allosteric modulators of human D1 dopamine receptor. P21728. HEK293 D1, CRE-luciferase, dopamine EC30 potentiation; actives deviate in either direction. B-score at 10 µM. 5.9% of 58,000 active;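 active = luminescence count or its row- and column-corrected plate score outside the 99.7% band of the plate's sample wells, on either side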
Target sequence (P21728 whole entry, looked up): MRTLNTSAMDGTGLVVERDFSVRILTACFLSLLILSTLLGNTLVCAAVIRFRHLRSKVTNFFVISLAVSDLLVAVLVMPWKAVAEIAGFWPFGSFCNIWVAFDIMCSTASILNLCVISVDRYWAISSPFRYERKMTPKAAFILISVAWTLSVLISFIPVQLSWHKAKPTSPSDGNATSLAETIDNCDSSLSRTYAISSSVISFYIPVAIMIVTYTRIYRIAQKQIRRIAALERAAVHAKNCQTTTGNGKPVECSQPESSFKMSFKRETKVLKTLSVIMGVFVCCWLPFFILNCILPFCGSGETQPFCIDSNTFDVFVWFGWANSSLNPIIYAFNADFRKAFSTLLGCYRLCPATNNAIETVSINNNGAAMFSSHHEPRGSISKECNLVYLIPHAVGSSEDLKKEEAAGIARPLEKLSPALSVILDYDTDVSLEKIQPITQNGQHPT
Ecoli WT expand: growth inhibitors of E. coli BW25113 wild type. growth inhibition, % at 100 µM. 0.15% of 98,000 active. OD600 absorbance;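 active = growth inhibition above about 50% at one test dose, limit read from the data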;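 note: growth measured after 20 h incubation at 37 °C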
tolC growth inh: E. coli tolC mutant growth inhibition; E. coli BW25113 tolC mutant growth, OD615; growth inhibition, % at 10 µM (by protocol); 2.2% of 65,000 active;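 active = growth inhibition at or above a cutoff equal to the mean over every tested compound plus 3 SD, cut at about 60% in these data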;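 note: growth measured after 20 h incubation at 37 °C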
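Test system – E. coli BW25113 ΔtolC::kan, tolC deletion mutant strain · Detection – OD at 615 nm · Buffer or medium – LB with kanamycin 50 µg/mL · Times – 20 h compound exposure of bacteria at 37 °C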
PostGolgi ctrl: yeast control strain growth, post-Golgi counter-screen; efflux-deficient yeast background strain, growth absorbance A615, 16 h; inhibition, % at 10 µM; 5% of 98,000 active
Starred values were filed as active, the others as inactive. Rows were chosen to be rich in hits. Some 9.3% of all compounds tested hit in one or more screens of this group. Cut-off read from the data, not from the text of the source, unless noted: active = inhibition above about 30%; inactive = the rest.

`COc1ccc(NC(=O)CSc2nnc(-c3ccoc3C)n2CCc2ccccc2)cc1` gave PostGolgi yeast 0, DAT uptake mod 4.2*, D1 allo mod 0.18, Ecoli WT expand -11, tolC growth inh 14 and PostGolgi ctrl 7.
Screening COc1cc2c(C#N)c(N3CCc4ccccc4C3)nc(N)c2c(N)n1 returned PostGolgi yeast 27, DAT uptake mod 0.5, D1 allo mod -1.1, Ecoli WT expand -14, tolC growth inh 74* and PostGolgi ctrl 77*.
`CCOC(=O)/C(=N\Nc1cc(C(F)(F)F)ccc1Cl)N(CC)CC` gave PostGolgi yeast -1, DAT uptake mod 0.74, Ecoli WT expand 6 and PostGolgi ctrl 3.
Screening CCCn1c(/N=C/c2cc(OC)ccc2O)nc2ccccc21 returned PostGolgi yeast 4, DAT uptake mod 0.22, D1 allo mod 0.12, Ecoli WT expand 18, tolC growth inh 5 and PostGolgi ctrl 7.
COc1ccc(C2=C(O)C(C)N(c3ccccc3)C2=N)cc1OC (configuration not stated) was read as PostGolgi yeast 1, DAT uptake mod 0.18, D1 allo mod -3.5*, Ecoli WT expand 3, tolC growth inh -10 and PostGolgi ctrl 5.
`O=C(Nc1ccn(Cc2c(F)c(F)c(F)c(F)c2F)n1)c1ccc(COc2ccccc2Cl)cc1` gave PostGolgi yeast 0, DAT uptake mod 0.01, Ecoli WT expand -5 and PostGolgi ctrl 0.
CC(=O)c1c(C)n([O-])c2ccc(C)cc2[n+]1=O was read as PostGolgi yeast 18, DAT uptake mod -0.81, D1 allo mod 0.072, Ecoli WT expand 53*, tolC growth inh 72* and PostGolgi ctrl 12.
Screening CC1CN=C(N(Cc2ccccc2)C(=O)Nc2ccccc2)S1 (configuration not stated) returned PostGolgi yeast 20, DAT uptake mod -0.66, Ecoli WT expand 6 and PostGolgi ctrl 14.
Screening COC(=O)c1ccccc1NC(=O)c1ccc(COc2ccccc2)o1 returned PostGolgi yeast -12, DAT uptake mod 0.094, D1 allo mod 0.13, Ecoli WT expand -13, tolC growth inh 60 and PostGolgi ctrl 36*.
CCCCOC(=O)C1CCCC(C(=O)OCCCC)N1 (configuration not stated) was read as PostGolgi yeast -1, DAT uptake mod 0.6, D1 allo mod -0.31, Ecoli WT expand -2, tolC growth inh -6 and PostGolgi ctrl 2.
Screening COc1ccc(O)c(-c2[nH]ncc2C(=O)c2ccccc2)c1 returned PostGolgi yeast 7, DAT uptake mod -0.27, D1 allo mod -0.041, Ecoli WT expand -7, tolC growth inh 4 and PostGolgi ctrl -7.
`O=C(CSCc1ccccc1)N/N=C/c1ccccc1OCc1ccccc1` gave PostGolgi yeast 6, DAT uptake mod 1.8, Ecoli WT expand -20 and PostGolgi ctrl 11.
Screening O=C(CN1CCN(c2ncc(C(F)(F)F)cc2Cl)CC1)NC(=O)NCc1ccccc1 returned PostGolgi yeast 20, DAT uptake mod -0.89, D1 allo mod 0.031, Ecoli WT expand -2, tolC growth inh -6 and PostGolgi ctrl -4.
Screening CCCCC(=O)Nc1cccc(-c2nn3c(C)nnc3s2)c1 returned PostGolgi yeast 1, DAT uptake mod 0.074, D1 allo mod 0.26, Ecoli WT expand 0, tolC growth inh -3 and PostGolgi ctrl 8.
For COc1ccc(C2CN=NC23CCCc2ccccc2C3=O)cc1 (configuration not stated) the results were PostGolgi yeast 2, Ecoli WT expand 6 and PostGolgi ctrl 21.
c1ccc(CC2CCN(c3nnnn3-c3ccccc3)CC2)cc1 was read as PostGolgi yeast 4, D1 allo mod 1.6, Ecoli WT expand -35, tolC growth inh 76* and PostGolgi ctrl 32*.
`COc1ccccc1-n1c(SCC(=O)Nc2ccccc2C)nc(O)cc1=O` gave PostGolgi yeast 8, DAT uptake mod -1.7, D1 allo mod -0.21, Ecoli WT expand -2, tolC growth inh -6 and PostGolgi ctrl 37*.
For CCn1c2ccccc2c2cc(C3C(C#N)=C(N)Oc4n[nH]c(COC)c43)ccc21 (configuration not stated) the results were PostGolgi yeast 6, DAT uptake mod 2.1, D1 allo mod 0.79, Ecoli WT expand 0, tolC growth inh 71* and PostGolgi ctrl 13.
For CCOC(=O)c1c(C=O)c(C)n(Cc2ccc(Cl)cc2)c1C the results were PostGolgi yeast 3, DAT uptake mod 0.3, Ecoli WT expand 12 and PostGolgi ctrl 42*.
For Cc1ccc(OCC(=O)N/N=C/c2ccc([N+](=O)[O-])o2)cc1 the results were PostGolgi yeast 5, DAT uptake mod -0.18, Ecoli WT expand 29 and PostGolgi ctrl 21.
For Cc1c(C(=O)N2CCN(S(C)(=O)=O)CC2)oc2ccccc12 the results were PostGolgi yeast -8, DAT uptake mod -0.53, D1 allo mod 0.3, Ecoli WT expand 7, tolC growth inh 2 and PostGolgi ctrl 34*.
Screening Cc1ccc(N(CC(O)CN2CCCC2)S(=O)(=O)c2ccc(C)cc2)cc1 (configuration not stated) returned PostGolgi yeast -1, DAT uptake mod 0.072, D1 allo mod 0.075, Ecoli WT expand 2, tolC growth inh -2 and PostGolgi ctrl 46*.
For Cc1ccc(C(=O)/C=C/Nc2ccccc2C(N)=O)o1 the results were PostGolgi yeast 24, DAT uptake mod -0.023, D1 allo mod -4.1*, Ecoli WT expand 13, tolC growth inh 8 and PostGolgi ctrl 1.
O=C1c2oc3ccc(F)cc3c(=O)c2C(c2ccccc2)N1CC1CCCO1 (configuration not stated) was read as PostGolgi yeast 1, DAT uptake mod -0.38, Ecoli WT expand -9, tolC growth inh -4 and PostGolgi ctrl 3.
For O=C(c1ccc(Cl)cc1)c1oc2ccccc2c1CS(=O)(=O)c1ccccc1 the results were PostGolgi yeast 2, DAT uptake mod -0.41, Ecoli WT expand -19 and PostGolgi ctrl 31*.
`CCOC(=O)c1c(C)oc2c1c(C(c1cccnc1)N1CCCCC1)c(O)c1ccccc12` (configuration not stated) gave PostGolgi yeast 18, DAT uptake mod 0.2, Ecoli WT expand -8 and PostGolgi ctrl 53*.
For COc1ccc(CCNC(=O)c2ccncc2)cc1OC the results were PostGolgi yeast 8, DAT uptake mod 0.21, D1 allo mod 0.076, Ecoli WT expand -11, tolC growth inh 1 and PostGolgi ctrl -1.
O=C(O)c1ccc(C(=O)c2ccc3c(c2)C(=O)N(Cc2ccco2)C3=O)cc1 was read as PostGolgi yeast 1, DAT uptake mod 0.26, D1 allo mod 0.062, Ecoli WT expand -12, tolC growth inh 7 and PostGolgi ctrl 7.
CCCCOc1ccc(-c2c(C#N)c(N)nc(SCC(N)=O)c2C#N)cc1 was read as PostGolgi yeast 1, DAT uptake mod -2.3*, D1 allo mod 0.73, Ecoli WT expand 1, tolC growth inh 70* and PostGolgi ctrl 13.
Screening O=S(=O)(NCCSc1ccc(Cl)cc1)c1ccc(F)cc1 returned PostGolgi yeast -1, DAT uptake mod -0.13, Ecoli WT expand 21 and PostGolgi ctrl 19.
`CCOc1ccc(C2/C(=C(/O)c3ccc(Cl)cc3)C(=O)C(=O)N2CCCN(C)C)cc1OC` (configuration not stated) gave D1 allo mod 0.31 and tolC growth inh -27.
Screening COc1ccc(S(=O)(=O)Cc2ccc(C(=O)N3CCc4ccccc4C3)o2)cc1 returned PostGolgi yeast 7, DAT uptake mod 2.4*, D1 allo mod -0.022, Ecoli WT expand -9, tolC growth inh 12 and PostGolgi ctrl -2.
Screening O=C(Nc1nc(-c2cc(Cl)sc2Cl)cs1)c1ccc(Br)s1 returned PostGolgi yeast -10, DAT uptake mod -0.46, Ecoli WT expand -10 and PostGolgi ctrl -8.

Bioassay records as filed in PubChem BioAssay.
